From ChEMBL document CHEMBL1909611, “Identification and SAR of selective inducible nitric oxide synthase (iNOS) dimerization inhibitors” (Bioorg Med Chem Lett, 2011)

Assays:
Assay type in all cases: cell-based
Nitric oxide synthase 1 [1] = target: T1, Nitric oxide synthase 1 (Homo sapiens, UniProt P29475); test: Inhibition of human nNOS expressed in HEK293 cells assessed as inhibition ionomycin-induced nitric oxide production at 100 uM incubated for 24 hrs measured after 18 hrs of ionomycin challenge by 2,3-diaminonaphthalene assay
T1 sequence (P29475 whole entry): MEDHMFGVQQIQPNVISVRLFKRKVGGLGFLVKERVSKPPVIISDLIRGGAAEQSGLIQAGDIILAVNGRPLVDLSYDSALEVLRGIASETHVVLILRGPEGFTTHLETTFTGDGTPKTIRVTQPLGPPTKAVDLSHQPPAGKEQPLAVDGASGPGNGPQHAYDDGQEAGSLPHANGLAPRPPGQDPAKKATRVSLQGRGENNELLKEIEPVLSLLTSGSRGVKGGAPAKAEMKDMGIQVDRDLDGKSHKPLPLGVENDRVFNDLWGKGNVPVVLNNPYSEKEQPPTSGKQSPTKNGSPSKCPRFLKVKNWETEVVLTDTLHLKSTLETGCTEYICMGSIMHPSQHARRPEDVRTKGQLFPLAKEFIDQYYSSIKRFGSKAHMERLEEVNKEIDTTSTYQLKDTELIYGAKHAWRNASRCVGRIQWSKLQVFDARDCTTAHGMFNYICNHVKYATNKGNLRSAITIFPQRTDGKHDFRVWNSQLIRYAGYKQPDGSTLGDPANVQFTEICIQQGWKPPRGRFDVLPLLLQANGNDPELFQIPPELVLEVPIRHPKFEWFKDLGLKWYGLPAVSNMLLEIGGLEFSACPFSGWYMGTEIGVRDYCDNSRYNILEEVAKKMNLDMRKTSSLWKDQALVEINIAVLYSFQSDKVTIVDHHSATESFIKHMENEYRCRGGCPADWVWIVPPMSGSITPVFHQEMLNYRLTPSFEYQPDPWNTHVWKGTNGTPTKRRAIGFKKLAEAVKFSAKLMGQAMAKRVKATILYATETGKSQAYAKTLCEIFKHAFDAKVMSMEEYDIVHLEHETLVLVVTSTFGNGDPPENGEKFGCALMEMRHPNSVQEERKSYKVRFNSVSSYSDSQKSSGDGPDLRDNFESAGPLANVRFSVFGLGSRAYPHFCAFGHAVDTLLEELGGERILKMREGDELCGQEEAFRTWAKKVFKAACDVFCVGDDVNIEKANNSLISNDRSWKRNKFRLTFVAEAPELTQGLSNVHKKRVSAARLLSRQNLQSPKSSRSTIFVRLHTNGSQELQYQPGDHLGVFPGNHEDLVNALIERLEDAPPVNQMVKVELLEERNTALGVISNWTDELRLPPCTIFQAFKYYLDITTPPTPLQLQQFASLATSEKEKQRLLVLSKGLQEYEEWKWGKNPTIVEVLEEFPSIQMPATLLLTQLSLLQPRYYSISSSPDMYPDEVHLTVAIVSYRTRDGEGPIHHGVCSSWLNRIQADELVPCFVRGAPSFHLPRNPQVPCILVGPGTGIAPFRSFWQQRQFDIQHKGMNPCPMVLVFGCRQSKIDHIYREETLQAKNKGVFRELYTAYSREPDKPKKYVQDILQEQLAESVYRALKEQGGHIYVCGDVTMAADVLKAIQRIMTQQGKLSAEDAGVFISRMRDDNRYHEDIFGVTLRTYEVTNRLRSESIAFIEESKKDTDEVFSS
Summary of the method: (§1)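 Transiently transfected cells plated at 5e5 cells/ml; compounds added immediately by pin transfer. Incubated 24 h with compound, then activated by ionophore (0.8 µM final). Fluorescence (ex 360/em 425 nm) read after raising pH with NaOH (0.12 N final). Values are mean of three experiments with SD. At 100 µM, <50% inhibition is reported as >100.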

[2] = target: T2, Nitric oxide synthase, inducible (Homo sapiens, UniProt P35228); test: Inhibition of human iNOS expressed in human HEK293 cells assessed as nitrite accumulation after 18 hrs by 2,3-diaminonapthalene assay
T2 sequence (P35228 whole entry): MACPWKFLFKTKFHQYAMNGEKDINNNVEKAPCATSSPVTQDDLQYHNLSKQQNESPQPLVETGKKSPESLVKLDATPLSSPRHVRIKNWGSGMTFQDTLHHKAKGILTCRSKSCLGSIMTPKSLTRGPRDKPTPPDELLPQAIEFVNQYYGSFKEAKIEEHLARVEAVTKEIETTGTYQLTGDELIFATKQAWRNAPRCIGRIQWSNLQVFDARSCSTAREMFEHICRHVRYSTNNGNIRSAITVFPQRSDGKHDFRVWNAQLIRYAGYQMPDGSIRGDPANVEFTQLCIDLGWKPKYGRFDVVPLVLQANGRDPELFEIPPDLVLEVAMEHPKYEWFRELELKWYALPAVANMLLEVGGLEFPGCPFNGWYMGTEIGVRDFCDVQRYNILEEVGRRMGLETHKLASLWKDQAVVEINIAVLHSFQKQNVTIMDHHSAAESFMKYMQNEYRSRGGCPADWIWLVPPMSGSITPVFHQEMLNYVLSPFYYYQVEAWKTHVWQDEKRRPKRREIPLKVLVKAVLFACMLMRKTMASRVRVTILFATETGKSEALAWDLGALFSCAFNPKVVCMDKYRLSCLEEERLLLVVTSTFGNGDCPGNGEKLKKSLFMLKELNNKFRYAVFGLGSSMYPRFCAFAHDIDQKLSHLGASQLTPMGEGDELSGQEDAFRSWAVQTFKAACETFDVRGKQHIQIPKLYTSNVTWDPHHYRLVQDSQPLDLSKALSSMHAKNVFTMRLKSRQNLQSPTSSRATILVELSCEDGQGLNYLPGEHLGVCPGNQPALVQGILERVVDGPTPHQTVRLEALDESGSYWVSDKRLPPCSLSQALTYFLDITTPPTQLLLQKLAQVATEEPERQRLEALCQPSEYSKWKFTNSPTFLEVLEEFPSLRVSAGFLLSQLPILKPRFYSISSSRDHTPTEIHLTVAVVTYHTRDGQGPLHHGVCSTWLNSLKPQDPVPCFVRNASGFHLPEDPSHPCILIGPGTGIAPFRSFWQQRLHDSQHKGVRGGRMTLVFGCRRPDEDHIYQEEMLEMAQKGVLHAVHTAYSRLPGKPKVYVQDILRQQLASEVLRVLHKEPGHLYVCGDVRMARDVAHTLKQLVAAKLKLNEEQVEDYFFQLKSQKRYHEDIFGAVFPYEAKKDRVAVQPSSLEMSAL
Summary of the method: as §1, with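 “18” for “24”, “for nitrite accumulation.” for “with compound, then activated by ionophore (0.8 µM final).”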

Nitric oxide synthase 1 [3] = target: T1, Nitric oxide synthase 1; test: Inhibition of human nNOS expressed in HEK293 cells assessed as inhibition ionomycin-induced nitric oxide production incubated for 24 hrs measured after 18 hrs of ionomycin challenge by 2,3-diaminonaphthalene assay; summary of the method: as §1
Nitric oxide synthase 3 = target: T3, Nitric oxide synthase 3 (Homo sapiens, UniProt P29474); test: Inhibition of human eNOS expressed in HEK293 cells assessed as inhibition A23187-induced nitric oxide production incubated for 24 hrs measured after 18 hrs of A23187 challenge by 2,3-diaminonaphthalene assay; summary of the method: as §1
T3 sequence (P29474 whole entry): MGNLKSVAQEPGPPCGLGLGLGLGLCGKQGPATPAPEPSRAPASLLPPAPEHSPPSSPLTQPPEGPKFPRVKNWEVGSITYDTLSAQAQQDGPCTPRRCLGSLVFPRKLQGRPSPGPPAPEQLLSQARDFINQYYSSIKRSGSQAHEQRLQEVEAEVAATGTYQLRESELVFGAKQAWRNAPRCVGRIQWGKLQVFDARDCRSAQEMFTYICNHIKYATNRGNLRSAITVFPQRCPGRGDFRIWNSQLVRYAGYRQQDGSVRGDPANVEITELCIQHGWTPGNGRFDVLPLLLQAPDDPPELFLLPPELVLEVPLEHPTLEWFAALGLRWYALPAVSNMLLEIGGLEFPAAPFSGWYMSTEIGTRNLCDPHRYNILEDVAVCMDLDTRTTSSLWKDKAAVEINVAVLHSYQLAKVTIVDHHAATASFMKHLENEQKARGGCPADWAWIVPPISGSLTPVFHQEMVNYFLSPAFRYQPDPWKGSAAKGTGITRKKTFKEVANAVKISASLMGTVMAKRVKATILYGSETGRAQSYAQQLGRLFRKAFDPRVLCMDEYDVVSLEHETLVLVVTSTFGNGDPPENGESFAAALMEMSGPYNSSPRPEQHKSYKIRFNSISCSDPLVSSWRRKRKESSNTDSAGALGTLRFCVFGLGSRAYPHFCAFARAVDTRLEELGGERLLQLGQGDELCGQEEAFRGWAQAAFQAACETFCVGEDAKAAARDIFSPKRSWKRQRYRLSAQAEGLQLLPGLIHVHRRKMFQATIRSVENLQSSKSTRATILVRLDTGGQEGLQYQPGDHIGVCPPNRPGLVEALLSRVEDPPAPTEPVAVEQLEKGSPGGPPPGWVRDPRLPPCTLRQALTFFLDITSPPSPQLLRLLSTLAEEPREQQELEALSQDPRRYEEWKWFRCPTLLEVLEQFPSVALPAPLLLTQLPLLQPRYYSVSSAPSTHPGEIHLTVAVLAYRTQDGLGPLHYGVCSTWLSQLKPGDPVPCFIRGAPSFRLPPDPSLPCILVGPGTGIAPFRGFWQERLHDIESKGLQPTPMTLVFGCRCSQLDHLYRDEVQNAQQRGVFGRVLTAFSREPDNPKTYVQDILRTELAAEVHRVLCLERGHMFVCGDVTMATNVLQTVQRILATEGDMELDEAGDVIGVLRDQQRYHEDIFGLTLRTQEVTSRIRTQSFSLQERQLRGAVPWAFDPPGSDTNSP

[4] = target: T4, Nitric oxide synthase 3 (Homo sapiens) (UniProt P29474); test: Inhibition of human eNOS expressed in HEK293 cells assessed as inhibition A23187-induced nitric oxide production at 100 uM incubated for 24 hrs measured after 18 hrs of A23187 challenge by 2,3-diaminonaphthalene assay; summary of the method: as §1
T4 sequence (whole entry): T3 sequence (P29474 whole entry)

[5] = target: T2, Nitric oxide synthase, inducible; test: Inhibition of human iNOS expressed in human HEK293 cells assessed as nitrite accumulation at 100 uM after 18 hrs by 2,3-diaminonapthalene assay
Summary of the method: as §1, with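 “18” for “24”, “for nitrite accumulation.” for “with compound, then activated by ionophore (0.8 µM final).”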

Row | Structure (SMILES) | inhibition (Nitric oxide synthase 1 [1]) [%] | EC50 [2] [µM] | EC50 (Nitric oxide synthase 1 [3]) [µM] | EC50 (Nitric oxide synthase 3) [µM] | inhibition [4] [%] | inhibition [5] [%]
1 | Cc1cc(CNC(=O)NCCc2ccc3c(c2)OCO3)nc(-n2ccnc2)n1 | < 50 | 0.014 | > 100 | > 100 | < 50 | 
2 | c1cncc(CN(CCCNCc2ccc3c(c2)OCO3)c2nc(-n3ccnc3)ns2)c1 |  | 0.005 | 0.48 | > 100 | < 50 | 
3 | c1cn(-c2nsc(N(CCCNCc3ccc4c(c3)OCO4)Cc3ccc4occc4c3)n2)cn1 |  | 0.09 | 7.9 | > 100 | < 50 | 
4 | CN(C)C(=O)CN(CCCNCc1ccc2c(c1)OCO2)c1nc(-n2ccnc2)ns1 | < 50 | 0.08 | > 100 | > 100 | < 50 | 
5 | Cn1cnc(CN(CCCNCc2ccc3c(c2)OCO3)c2nc(-n3ccnc3)ns2)c1 |  | 0.071 | 18 | > 100 | < 50 | 
6 | CN(CCCNC(=O)c1ccc2c(c1)OCO2)c1nc(-n2ccnc2)ns1 | < 50 | 6.3 | > 100 | > 100 | < 50 | 
7 | Cc1cc(C(C)NCCN(C)Cc2ccc3c(c2)OCO3)nc(-n2ccnc2)n1 (centres undefined) |  | 0.029 | 6 | > 100 | < 50 | 
8 | CCCN(CCCNCc1ccc2c(c1)OCO2)c1nc(-n2ccnc2)ns1 |  | 0.009 | 2.3 | > 100 | < 50 | 
9 | Cc1cc(CNC(=O)CNCc2ccc3c(c2)OCO3)nc(-n2ccnc2)n1 | < 50 | 0.293 | > 100 | > 100 | < 50 | 
10 | N#CCN(CCCNCc1ccc2c(c1)OCO2)c1nc(-n2ccnc2)ns1 |  | 0.012 | 7.2 | > 100 | < 50 | 
11 | CN(C)c1ccc(CN(CCCNCc2ccc3c(c2)OCO3)c2nc(-n3ccnc3)ns2)cc1 |  | 0.163 | 6.8 | > 100 | < 50 | 
12 | NC(=O)CN(CCCNCc1ccc2c(c1)OCO2)c1nc(-n2ccnc2)ns1 |  | 0.081 | 11 | > 100 | < 50 | 
13 | CN(CCCNCc1ccc2c(c1)OCCO2)c1nc(-n2ccnc2)ns1 |  | 0.048 | 24 | > 100 | < 50 | 
14 | CN(CCCNCc1ccc2[nH]ccc2c1)c1nc(-n2ccnc2)ns1 | < 50 | > 100 | > 100 | > 100 | < 50 | < 50
15 | Cc1cc(C(C)NCCOCc2ccc3c(c2)OCO3)nc(-n2ccnc2)n1 (centres undefined) | < 50 | 0.29 | > 100 | > 100 | < 50 | 
16 | Cc1cc(CCCCNCc2ccc3c(c2)OCO3)nc(-n2ccnc2)n1 | < 50 | 0.02 | > 100 | > 100 | < 50 | 
17 | c1csc(CN(CCCNCc2ccc3c(c2)OCO3)c2nc(-n3ccnc3)ns2)c1 |  | 0.009 | 0.69 | > 100 | < 50 | 
18 | Cc1cc(C(=O)NCCN(C)Cc2ccc3c(c2)OCO3)nc(-n2ccnc2)n1 | < 50 | > 100 | > 100 | > 100 | < 50 | < 50
19 | CNC(=O)CN(CCCNCc1ccc2c(c1)OCO2)c1nc(-n2ccnc2)ns1 |  | 0.059 | 7.2 | > 100 | < 50 | 

Row | Structure (SMILES) | inhibition (Nitric oxide synthase 1 [1]) [%] | EC50 [2] [µM] | EC50 (Nitric oxide synthase 1 [3]) [µM] | EC50 (Nitric oxide synthase 3) [µM] | inhibition [4] [%] | inhibition [5] [%]
20 | c1cn(-c2nsc(N(CCCNCc3ccc4c(c3)OCO4)Cc3nccs3)n2)cn1 |  | 0.006 | 0.31 | > 100 | < 50 | 
21 | CN(CCCNCc1ccncc1)c1nc(-n2ccnc2)ns1 | < 50 | > 100 | > 100 | > 100 | < 50 | < 50
22 | CN(CCCNCc1ccc2c(c1)OC(F)(F)O2)c1nc(-n2ccnc2)ns1 | < 50 | 8.9 | > 100 | > 100 | < 50 | 
23 | c1cn(-c2nsc(N(CCCNCc3ccc4c(c3)OCO4)C3CC3)n2)cn1 |  | 0.056 | 36 | > 100 | < 50 | 
24 | c1coc(CN(CCCNCc2ccc3c(c2)OCO3)c2nc(-n3ccnc3)ns2)c1 |  | 0.014 | 2.1 | > 100 | < 50 | 
25 | Cc1cc(C2CCCN2C(=O)NCCc2ccc3c(c2)OCO3)nc(-n2ccnc2)n1 (centres undefined) |  | 0.009 | 2.7 | > 100 | < 50 | 
26 | Cc1cc(-c2cccn2CCN(C)Cc2ccc3c(c2)OCO3)nc(-n2ccnc2)n1 | < 50 | 1.8 | > 100 | > 100 | < 50 | 
27 | CCOC(=O)CN(CCCNCc1ccc2c(c1)OCO2)c1nc(-n2ccnc2)ns1 |  | 0.034 | 7.6 | > 100 | < 50 | 
28 | O=C(O)CN(CCCNCc1ccc2c(c1)OCO2)c1nc(-n2ccnc2)ns1 | < 50 | > 100 | > 100 | > 100 | < 50 | < 50
29 | COc1ccc(CNCCCN(C)c2nc(-n3ccnc3)ns2)cc1OC | < 50 | 0.76 | > 100 | > 100 | < 50 | 
30 | Cc1cc(C2CCCN2CC(=O)NCc2ccc3c(c2)OCO3)nc(-n2ccnc2)n1 (centres undefined) |  | 0.036 | 9.5 | > 100 | < 50 | 
31 | c1cn(-c2nsc(N(CCCNCc3ccc4c(c3)OCO4)Cc3nnn[nH]3)n2)cn1 | < 50 | 4 | > 100 | > 100 | < 50 | 
32 | Oc1ccc(CN(CCCNCc2ccc3c(c2)OCO3)c2nc(-n3ccnc3)ns2)cc1 |  | 0.042 | 11 | > 100 | < 50 | 
33 | CN(CCCNCc1ccc(F)c(F)c1)c1nc(-n2ccnc2)ns1 | < 50 | > 100 | > 100 | > 100 | < 50 | < 50
34 | Cc1cc(C2CCCN2CCN(C)Cc2ccc3c(c2)OCO3)nc(-n2ccnc2)n1 (centres undefined) |  | 0.004 | 3.9 | > 100 | < 50 | 
35 | COc1ccc(CNCCCN(C)c2nc(-n3ccnc3)ns2)cc1 | < 50 | 0.36 | > 100 | > 100 | < 50 | 
36 | CN(CCCNCCc1ccc2c(c1)OCO2)c1nc(-n2ccnc2)ns1 |  | 0.23 | 47 | > 100 | < 50 | 
37 | Cc1cc(C2CCCN2C(=O)CNCc2ccc3c(c2)OCO3)nc(-n2ccnc2)n1 (centres undefined) |  | 0.03 | 6.6 | > 100 | < 50 | 
